{"source": "ChEMBL document CHEMBL3526068", "about": "“In vitro investigation of human UDP-glucuronosyltransferase isoforms responsible for tacrolimus glucuronidation: predominant contribution of UGT1A4” (Drug Metab Dispos, 2011)", "key": {"[1]": {"experiment": "Drug metabolism in human intestine assessed as glucuronidation after 1 hr by Eadie-Hofstee plot analysis", "format": "ADME, tissue-based", "in_short": "(§1)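 Pooled human intestine microsomes were incubated 1 h with tacrolimus at 25–750 μM. Glucuronide formation was measured by LC-MS/MS, and kinetic parameters came from a selected enzyme kinetic model fit. Data are mean ± SD of triplicate determinations from three independent experiments.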"}, "[2]": {"experiment": "Drug metabolism in human intestine assessed as glucuronidation at 25 to 750 uM after 1 hr by Eadie-Hofstee plot analysis", "format": "ADME, tissue-based", "in_short": "as §1"}, "Liver microsome": {"test_system": "Liver microsome", "experiment": "Drug metabolism in human liver microsomes assessed as glucuronidation at 200 uM after 16 hrs by LC-MS analysis", "format": "ADME", "in_short": "(§2)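 Microsomes from human liver, kidney and intestine, or from HEK293 cells overexpressing individual UGT1A or UGT2B enzymes, were prepared by differential centrifugation. They were incubated 16 h at 37°C with 200 μM tacrolimus. Tacrolimus glucuronide was detected by LC-MS/MS (C8 column, ammonium acetate/acetic acid–methanol gradient, positive electrospray), with CsA d4 as a marker.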"}, "[3]": {"experiment": "Drug metabolism in human intestine microsomes assessed as glucuronidation at 200 uM after 16 hrs by LC-MS analysis", "format": "ADME", "in_short": "as §2"}, "[4]": {"target": "T1, UDP-glucuronosyltransferase 1A4 (Homo sapiens, UniProt P22310)", "T1 sequence (P22310 whole entry)": "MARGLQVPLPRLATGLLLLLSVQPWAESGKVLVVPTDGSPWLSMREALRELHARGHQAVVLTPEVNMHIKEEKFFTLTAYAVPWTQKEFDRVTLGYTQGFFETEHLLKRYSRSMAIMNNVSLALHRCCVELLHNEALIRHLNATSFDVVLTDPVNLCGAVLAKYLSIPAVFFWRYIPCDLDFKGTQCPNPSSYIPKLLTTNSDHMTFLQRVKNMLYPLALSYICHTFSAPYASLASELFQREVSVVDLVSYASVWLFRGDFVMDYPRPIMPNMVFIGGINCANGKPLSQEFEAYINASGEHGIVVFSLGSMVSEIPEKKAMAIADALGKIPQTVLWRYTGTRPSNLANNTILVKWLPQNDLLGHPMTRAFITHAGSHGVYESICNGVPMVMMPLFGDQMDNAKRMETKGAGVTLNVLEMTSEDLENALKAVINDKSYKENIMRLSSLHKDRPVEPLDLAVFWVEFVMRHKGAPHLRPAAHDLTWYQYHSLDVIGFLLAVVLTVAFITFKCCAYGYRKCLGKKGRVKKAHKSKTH", "experiment": "Activity at human recombinant UGT1A4 assessed as enzyme-mediated tacrolimus glucuronide formation at 200 uM after 16 hrs by LC-MS analysis", "format": "ADME", "in_short": "as §2"}, "[5]": {"target": "T2, UDP-glucuronosyltransferase 2B7 (Homo sapiens, UniProt P16662)", "T2 sequence (P16662 whole entry)": "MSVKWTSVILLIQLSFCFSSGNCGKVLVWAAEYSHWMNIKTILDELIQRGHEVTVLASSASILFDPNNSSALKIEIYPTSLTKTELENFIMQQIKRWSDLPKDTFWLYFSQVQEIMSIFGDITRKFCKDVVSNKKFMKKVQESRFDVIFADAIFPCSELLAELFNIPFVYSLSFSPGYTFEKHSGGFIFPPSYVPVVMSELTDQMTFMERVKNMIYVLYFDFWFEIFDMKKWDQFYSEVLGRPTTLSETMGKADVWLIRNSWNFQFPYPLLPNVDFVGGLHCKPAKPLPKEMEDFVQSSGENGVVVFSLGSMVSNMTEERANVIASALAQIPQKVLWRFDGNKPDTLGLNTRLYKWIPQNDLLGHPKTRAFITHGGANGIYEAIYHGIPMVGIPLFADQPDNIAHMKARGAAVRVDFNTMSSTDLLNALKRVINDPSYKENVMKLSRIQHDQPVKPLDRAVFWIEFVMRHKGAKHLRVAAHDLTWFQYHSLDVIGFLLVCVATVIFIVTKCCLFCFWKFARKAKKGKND", "experiment": "Drug metabolism in human kidney microsomes assessed as UGT2B7-mediated tacrolimus glucuronide formation at 200 uM after 16 hrs by LC-MS analysis", "format": "ADME", "in_short": "as §2"}, "UGT1A4*1": {"test_system": "UGT1A4*1", "experiment": "Activity of UGT1A4*1 mutant (unknown origin) overexpressed in HEK293 cells assessed as enzyme-mediated glucuronidation after 1 hr by Eadie-Hofstee plot analysis", "format": "ADME, cell-based", "settings": "human, HEK293 cells overexpressing UGT1A4*1", "in_short": "(§3)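 Tacrolimus at 25–750 μM was incubated 1 h and glucuronide was measured by LC-MS/MS. A kinetic model was fitted, and Vmax was adjusted for UGT1A4 protein content. Data are mean ± SD of triplicates from three independent experiments.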"}, "[6]": {"experiment": "Activity of UGT1A4*1 mutant (unknown origin) overexpressed in HEK293 cells assessed as enzyme-mediated glucuronidation at 25 to 750 uM after 1 hr by Eadie-Hofstee plot analysis", "format": "ADME, cell-based", "settings": "human, hek293, 1 h", "in_short": "as §3"}, "[7]": {"target": "UDP-glucuronosyltransferase 1A4 (Homo sapiens, UniProt P22310, P24T)", "sequence (P22310 whole entry P24T)": "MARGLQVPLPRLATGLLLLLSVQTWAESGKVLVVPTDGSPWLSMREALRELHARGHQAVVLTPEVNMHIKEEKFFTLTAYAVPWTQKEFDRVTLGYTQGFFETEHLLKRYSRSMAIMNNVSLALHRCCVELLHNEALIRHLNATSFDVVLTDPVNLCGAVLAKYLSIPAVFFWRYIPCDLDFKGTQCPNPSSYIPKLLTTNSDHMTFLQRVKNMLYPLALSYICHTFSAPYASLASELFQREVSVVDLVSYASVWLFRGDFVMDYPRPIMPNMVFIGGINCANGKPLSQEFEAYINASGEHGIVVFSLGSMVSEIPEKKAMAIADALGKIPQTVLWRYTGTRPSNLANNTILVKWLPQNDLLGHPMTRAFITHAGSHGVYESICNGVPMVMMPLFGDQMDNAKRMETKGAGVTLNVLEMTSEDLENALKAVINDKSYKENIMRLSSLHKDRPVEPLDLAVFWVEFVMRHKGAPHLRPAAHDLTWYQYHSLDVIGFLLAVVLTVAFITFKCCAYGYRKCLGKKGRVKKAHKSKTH", "experiment": "Activity of UGT1A4*2 mutant (unknown origin) overexpressed in HEK293 cells assessed as enzyme-mediated glucuronidation at 25 to 750 uM after 1 hr by Eadie-Hofstee plot analysis", "format": "ADME, cell-based", "settings": "hek293, 1 h", "in_short": "as §3"}, "[8]": {"target": "UDP-glucuronosyltransferase 1A4 (Homo sapiens, UniProt P22310, L48V)", "sequence (P22310 29-534 L48V limits assumed)": "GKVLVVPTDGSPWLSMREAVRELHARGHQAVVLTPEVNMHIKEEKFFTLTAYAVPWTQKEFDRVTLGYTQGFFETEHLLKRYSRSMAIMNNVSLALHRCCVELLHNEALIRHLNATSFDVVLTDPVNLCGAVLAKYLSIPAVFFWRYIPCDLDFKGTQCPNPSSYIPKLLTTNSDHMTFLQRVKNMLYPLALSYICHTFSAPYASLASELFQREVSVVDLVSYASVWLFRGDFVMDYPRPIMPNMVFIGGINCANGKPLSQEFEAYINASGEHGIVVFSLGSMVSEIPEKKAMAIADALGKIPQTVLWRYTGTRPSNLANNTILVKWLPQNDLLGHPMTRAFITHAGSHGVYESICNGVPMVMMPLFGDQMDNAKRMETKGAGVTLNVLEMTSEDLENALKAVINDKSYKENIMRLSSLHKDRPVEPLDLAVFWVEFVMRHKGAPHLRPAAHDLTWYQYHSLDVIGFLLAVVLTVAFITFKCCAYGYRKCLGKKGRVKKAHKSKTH", "experiment": "Activity of UGT1A4*3 mutant (unknown origin) overexpressed in HEK293 cells assessed as enzyme-mediated glucuronidation at 25 to 750 uM after 1 hr by Eadie-Hofstee plot analysis", "format": "ADME, cell-based", "settings": "hek293, 1 h", "in_short": "as §3"}, "UGT1A4*4": {"test_system": "UGT1A4*4", "experiment": "Activity of UGT1A4*4 mutant (unknown origin) overexpressed in HEK293 cells assessed as enzyme-mediated glucuronidation after 1 hr by Eadie-Hofstee plot analysis", "format": "ADME, cell-based", "settings": "human, HEK293 cells overexpressing UGT1A4*4", "in_short": "as §3"}, "[9]": {"experiment": "Activity of UGT1A4*4 mutant (unknown origin) overexpressed in HEK293 cells assessed as enzyme-mediated glucuronidation at 25 to 750 uM after 1 hr by Eadie-Hofstee plot analysis", "format": "ADME, cell-based", "settings": "human, hek293, 1 h", "in_short": "as §3"}, "[10]": {"test_system": "C=CC[C@@H]1/C=C(\\C)C[C@H](C)C[C@H](OC)[C@H]2O[C@@](O)(C(=O)C(=O)N3CCCC[C@H]3C(=O)O[C@H](/C(C)=C/[C@@H]3CC[C@@H](O)[C@H](OC)C3)[C@H](C)[C@@H](O)CC1=O)[C@H](C)C[C@@H]2OC", "experiment": "Activity of UGT1A4*3 mutant (unknown origin) overexpressed in HEK293 cells assessed as enzyme-mediated glucuronidation after 1 hr by Eadie-Hofstee plot analysis", "format": "ADME, cell-based, Homo sapiens", "in_short": "as §3"}, "[11]": {"test_system": "C=CC[C@@H]1/C=C(\\C)C[C@H](C)C[C@H](OC)[C@H]2O[C@@](O)(C(=O)C(=O)N3CCCC[C@H]3C(=O)O[C@H](/C(C)=C/[C@@H]3CC[C@@H](O)[C@H](OC)C3)[C@H](C)[C@@H](O)CC1=O)[C@H](C)C[C@@H]2OC", "experiment": "Activity of UGT1A4*2 mutant (unknown origin) overexpressed in HEK293 cells assessed as enzyme-mediated glucuronidation after 1 hr by Eadie-Hofstee plot analysis", "format": "ADME, cell-based, Homo sapiens", "in_short": "as §3"}}, "data": [{"compound": "C=CC[C@@H]1/C=C(\\C)C[C@H](C)C[C@H](OC)[C@H]2O[C@@](O)(C(=O)C(=O)N3CCCC[C@H]3C(=O)O[C@H](/C(C)=C/[C@@H]3CC[C@@H](O)[C@H](OC)C3)[C@H](C)[C@@H](O)CC1=O)[C@H](C)C[C@@H]2OC", "note": "[TACROLIMUS ANHYDROUS]", "values": [{"measurement": "Km at 1 h", "setting": "[1]", "result": 51.8, "unit": "µM"}, {"measurement": "Vmax", "setting": "[2]", "result": 0.04, "unit": "area/min/mg"}, {"measurement": "Drug metabolism", "setting": "Liver microsome", "result": "metabolite_detected"}, {"measurement": "Drug metabolism", "setting": "[3]", "result": "metabolite_detected"}, {"measurement": "Drug metabolism", "setting": "[4]", "result": "metabolite_detected"}, {"measurement": "Drug metabolism", "setting": "[5]", "result": "metabolite_not_detected"}, {"measurement": "Km at 1 h", "setting": "UGT1A4*1", "result": 91, "unit": "µM"}, {"measurement": "Vmax", "setting": "[6]", "result": 1.65, "unit": "area/min/mg"}, {"measurement": "Vmax", "setting": "[7]", "result": 1.65, "unit": "area/min/mg"}, {"measurement": "Vmax", "setting": "[8]", "result": 2.23, "unit": "area/min/mg"}, {"measurement": "Km at 1 h", "setting": "UGT1A4*4", "result": 101, "unit": "µM"}, {"measurement": "Vmax", "setting": "[9]", "result": 3.14, "unit": "area/min/mg"}]}, {"compound": "UDP-glucuronosyltransferase 1A4 (Homo sapiens; L48V)", "values": [{"measurement": "Km", "setting": "[10]", "result": 126, "unit": "µM"}]}, {"compound": "UDP-glucuronosyltransferase 1A4 (Homo sapiens; P24T)", "values": [{"measurement": "Km", "setting": "[11]", "result": 114, "unit": "µM"}]}]}
